In ChEMBL document CHEMBL4145497, “Discovery of 2-aminothiazolyl berberine derivatives as effectively antibacterial agents toward clinically drug-resistant Gram-negative Acinetobacter baumanii” (Eur J Med Chem, 2018):
≈ marks a conversion by molar mass, not a printed value. Calls of active or inactive are those of the source. The rule behind the calls is not given here.

Experiments:
Pseudomonas aeruginosa [1] = test: Antibacterial activity against Pseudomonas aeruginosa ATCC 27853 after 18 to 24 hrs by CLSI two fold serial dilution method; assay type: functional
Staphylococcus aureus [2] = test: Antibacterial activity against methicillin-resistant Staphylococcus aureus N315 after 18 to 24 hrs by CLSI two fold serial dilution method; assay type: functional
[3] = Oral bioavailability in ICR mouse at 10.4 to 83.2 mg/kg after 60 mins by HPLC method; assay type: ADME, organism-based; conditions: in vivo
[4] = Aqueous solubility of the compound in phosphate buffer at pH 7.4 after 3 hrs by UV detection assay; assay type: physicochemical
Method in brief: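 Water solubility measured at physiological pH, with berberine as the control.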

Bacillus subtilis = test: Antibacterial activity against Bacillus subtilis ATCC 21216 after 18 to 24 hrs by CLSI two fold serial dilution method; assay type: functional
Escherichia coli [5] = test: Antibacterial activity against drug-resistant Escherichia coli after 18 to 24 hrs by CLSI two fold serial dilution method; assay type: functional
Escherichia coli [6] = test: Antibacterial activity against Escherichia coli DH52 after 18 to 24 hrs by CLSI two fold serial dilution method; assay type: functional
Pseudomonas aeruginosa [7] = test: Antibacterial activity against drug-resistant Pseudomonas aeruginosa after 18 to 24 hrs by CLSI two fold serial dilution method; assay type: functional
Acinetobacter baumannii [8] = test: Antibacterial activity against drug-resistant Acinetobacter baumannii after 18 to 24 hrs by CLSI two fold serial dilution method; assay type: functional
Staphylococcus aureus [9] = test: Antibacterial activity against Staphylococcus aureus ATCC 25923 after 18 to 24 hrs by CLSI two fold serial dilution method; assay type: functional
Enterococcus faecalis [10] = test: Antibacterial activity against drug-resistant Enterococcus faecalis after 18 to 24 hrs by CLSI two fold serial dilution method; assay type: functional
Klebsiella pneumoniae [11] = test: Antibacterial activity against drug-resistant Klebsiella pneumoniae after 18 to 24 hrs by CLSI two fold serial dilution method; assay type: functional
Micrococcus luteus = test: Antibacterial activity against Micrococcus luteus ATCC 4698 after 18 to 24 hrs by CLSI two fold serial dilution method; assay type: functional
Staphylococcus aureus [12] = test: Antibacterial activity against methicillin-resistant Staphylococcus aureus N315 after 18 to 24 hrs in presence of norfloxacin by two fold dilution checkerboard method; assay type: functional
DNA [13] = test: Induction of drug-resistant Acinetobacter baumanii DNA cleavage at 50 uM after 6 hrs by ethidium bromide staining based agarose gel electrophoresis method; assay type: nucleic-acid assay; conditions: Acinetobacter baumannii
Method in brief: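 Spin-column-isolated genomic DNA from drug-resistant A. baumanii (1.31×10^-6 mol/L) was incubated with compound (50 μM) in 50 mM Tris-HCl/50 mM NaCl, pH 7.4, at 37 °C for 6 h. Agarose gel electrophoresis was run against DNA-alone and DNA-plus-buffer lanes.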

Acinetobacter baumannii [14] = test: Synergistic antibacterial activity against drug-resistant Acinetobacter baumannii assessed as FIC index in presence of norfloxacin by two fold dilution checkerboard method; assay type: functional
Acinetobacter baumannii [15] = test: Antibacterial activity against drug-resistant Acinetobacter baumannii at 0.7 ug/ml measured 12 hrs post 10 serial passages; assay type: functional, organism-based
Staphylococcus aureus [16] = test: Potentiation of norfloxacin-mediated antibacterial activity against methicillin-resistant Staphylococcus aureus N315 after 18 to 24 hrs by two fold dilution checkerboard method relative to control; assay type: functional
Klebsiella pneumoniae [17] = test: Potentiation of norfloxacin-mediated antibacterial activity against drug-resistant Klebsiella pneumoniae assessed as norfloxacin MIC after 18 to 24 hrs by two fold dilution checkerboard method (reference value: 0.8 umol/ml); assay type: functional
Escherichia coli [18] = test: Potentiation of norfloxacin-mediated antibacterial activity against drug-resistant Escherichia coli assessed as norfloxacin MIC after 18 to 24 hrs by two fold dilution checkerboard method (reference value: 1.6 umol/ml); assay type: functional
DNA [19] = test: Binding affinity to drug-resistant Acinetobacter baumanii DNA by UV-vis spectroscopic analysis; assay type: nucleic-acid assay; conditions: Acinetobacter baumannii
Method in brief: (§1)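 Genomic DNA was isolated from drug-resistant A. baumanii by spin-column extraction after proteinase K lysis at 70 °C. DNA concentration was taken from A260 using ε260 = 6600 L·mol−1·cm−1, expressed as phosphate molarity, and purity was checked by A260/A280 and gel. UV-vis spectra were recorded at a fixed DNA concentration of 8.12×10^-4 mol/L with increasing compound.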

Acinetobacter baumannii [20] = test: Antibacterial activity against drug-resistant Acinetobacter baumannii after 18 to 24 hrs in presence of norfloxacin by two fold dilution checkerboard method; assay type: functional
Enterococcus faecalis [21] = test: Potentiation of norfloxacin-mediated antibacterial activity against drug-resistant Enterococcus faecalis assessed as norfloxacin MIC after 18 to 24 hrs by two fold dilution checkerboard method (reference value: 0.8 umol/ml); assay type: functional
Acinetobacter baumannii [22] = test: Bactericidal activity against drug-resistant Acinetobacter baumannii assessed as reduction in number of viable bacterial load at 8 nmol/ml with in 2 hrs by time kill assay; assay type: functional
Acinetobacter baumannii [23] = test: Potentiation of norfloxacin-mediated antibacterial activity against drug-resistant Acinetobacter baumannii assessed as norfloxacin MIC after 18 to 24 hrs by two fold dilution checkerboard method (reference value: 0.8 umol/ml); assay type: functional
Enterococcus faecalis [24] = test: Antibacterial activity against drug-resistant Enterococcus faecalis after 18 to 24 hrs in presence of norfloxacin by two fold dilution checkerboard method; assay type: functional
[25] = Cytotoxicity against human LO2 cells assessed as cell viability at 1.5625 to 100 ug/ml after 48 hrs by MTT assay relative to control; assay type: cell-based, L02; conditions: read-out: Activity
Method in brief: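 Human hepatocyte LO2 cells exposed to compound across a concentration range for 48 h; viability read by colorimetric MTT assay; standard deviation from three independent experiments.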

Cyberlindnera jadinii = test: Antifungal activity against Candida utilis ATCC 9950 by CLSI two fold serial dilution method; assay type: functional; conditions: Williopsis jadinii
Saccharomyces cerevisiae = test: Antifungal activity against Saccharomyces cerevisiae ATCC 9763 by CLSI two fold serial dilution method; assay type: functional
Pichia norvegensis = test: Antifungal activity against Candida mycoderma ATCC 96918 by CLSI two fold serial dilution method; assay type: functional
Klebsiella pneumoniae [26] = test: Synergistic antibacterial activity against drug-resistant Klebsiella pneumoniae assessed as FIC index in presence of norfloxacin by two fold dilution checkerboard method; assay type: functional
Pseudomonas aeruginosa [27] = test: Potentiation of norfloxacin-mediated antibacterial activity against drug-resistant Pseudomonas aeruginosa assessed as norfloxacin MIC after 18 to 24 hrs by two fold dilution checkerboard method (reference value: 1.6 umol/ml); assay type: functional
Enterococcus faecalis [28] = test: Additive antibacterial activity against drug-resistant Enterococcus faecalis assessed as FIC index in presence of norfloxacin by two fold dilution checkerboard method; assay type: functional
Pseudomonas aeruginosa [29] = test: Antibacterial activity against drug-resistant Pseudomonas aeruginosa after 18 to 24 hrs in presence of norfloxacin by two fold dilution checkerboard method; assay type: functional
Aspergillus flavus [30] = test: Antifungal activity against Aspergillus flavus ATCC 204304 by CLSI two fold serial dilution method; assay type: functional
Candida parapsilosis = test: Antifungal activity against Candida parapsilosis ATCC 22019 by CLSI two fold serial dilution method; assay type: functional; conditions: Lodderomyces parapsilosis
DNA [31] = test: Binding affinity to drug-resistant Acinetobacter baumanii DNA assessed as hyperchromic effect up to 2.5 10^-5mol/L by UV-vis spectroscopic analysis; assay type: nucleic-acid assay; conditions: Acinetobacter baumannii; method in brief: as §1
Pseudomonas aeruginosa [32] = test: Synergistic antibacterial activity against drug-resistant Pseudomonas aeruginosa assessed as FIC index in presence of norfloxacin by two fold dilution checkerboard method; assay type: functional
Klebsiella pneumoniae [33] = test: Antibacterial activity against drug-resistant Klebsiella pneumoniae after 18 to 24 hrs in presence of norfloxacin by two fold dilution checkerboard method; assay type: functional
Acinetobacter baumannii [34] = test: Induction of membrane permeabilization in drug-resistant Acinetobacter baumannii at 0.024 umol/ml incubated for 1 hr measured up to 120 mins by propidium iodide staining-based fluorescence spectra analysis; assay type: functional, organism-based
DNA [35] = test: Inhibition of neutral red binding to drug-resistant Acinetobacter baumanii DNA up to 2.5 10^-5mol/L by UV-vis spectroscopic analysis; assay type: nucleic-acid assay; conditions: Acinetobacter baumannii
Method in brief: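 Neutral red competition with genomic DNA from drug-resistant A. baumanii, extracted by spin column after proteinase K lysis. UV-vis absorbance near 460 nm was followed as compound concentration increased in the neutral red–DNA system.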

Candida albicans = test: Antifungal activity against Candida albicans ATCC 76615 by CLSI two fold serial dilution method; assay type: functional
Escherichia coli [36] = test: Synergistic antibacterial activity against drug-resistant Escherichia coli assessed as FIC index in presence of norfloxacin by two fold dilution checkerboard method; assay type: functional
Aspergillus flavus [37] = test: Potency index, ratio of fluconazole MIC to compound MIC for antibacterial activity against Aspergillus flavus ATCC 204304; assay type: functional
Staphylococcus aureus [38] = test: Ratio of MIC for methicillin-resistant Staphylococcus aureus N315 in absence of norfloxacin to MIC for methicillin-resistant Staphylococcus aureus N315 in presence of norfloxacin; assay type: functional
Escherichia coli [39] = test: Antibacterial activity against drug-resistant Escherichia coli after 18 to 24 hrs in presence of norfloxacin by two fold dilution checkerboard method; assay type: functional
Staphylococcus aureus [40] = test: Synergistic antibacterial activity against methicillin-resistant Staphylococcus aureus N315 assessed as FIC index in presence of norfloxacin by two fold dilution checkerboard method; assay type: functional
Staphylococcus aureus [41] = test: Potentiation of norfloxacin-mediated antibacterial activity against methicillin-resistant Staphylococcus aureus N315 assessed as norfloxacin MIC after 18 to 24 hrs by two fold dilution checkerboard method (reference value: 0.03 umol/ml); assay type: functional

## COc1ccc2cc3[n+](cc2c1OC)CCc1cc2c(cc1-3)OCO2 [BERBERINE]
Pseudomonas aeruginosa [1]
  MIC: 690 µM
Staphylococcus aureus [2]
  MIC: 1380 µM
[3]
  bioavailability: < 1%
[4]
  solubility at 3 h: 86 µg/mL
Bacillus subtilis
  MIC: 690 to 1380 µM
Escherichia coli [5]
  MIC: 1380 µM
Escherichia coli [6]
  MIC: 690 to 1380 µM
Pseudomonas aeruginosa [7]
  MIC: 1380 µM
Acinetobacter baumannii [8]
  MIC: 1380 µM
Staphylococcus aureus [9]
  MIC: 340 µM
Enterococcus faecalis [10]
  MIC: 1380 µM
Klebsiella pneumoniae [11]
  MIC: 1380 µM
Micrococcus luteus
  MIC: 690 to 1380 µM

## CCCCCCOc1c(OC)cc(/C=N/Nc2nccs2)c2c1CN1CCc3cc4c(cc3C1C2)OCO4 (stereo not given)
Staphylococcus aureus [12]
  MIC: 7 µM
Pseudomonas aeruginosa [1]
  MIC: 60 µM (≈ 32.1 µg/mL)
DNA [13]
  Activity: Active
Acinetobacter baumannii [14]
  fractional inhibitory concentration index (FICI): 0.31
Acinetobacter baumannii [15]
  Activity: Active
Staphylococcus aureus [16]
  fold change (FC): 4
Klebsiella pneumoniae [17]
  MIC: 100 µM
Escherichia coli [18]
  MIC: 100 µM
DNA [19]
  K: 2.54 ×10³ L/mol
Acinetobacter baumannii [20]
  MIC: 0.5 µM
Enterococcus faecalis [21]
  MIC: 50 µM
Staphylococcus aureus [2]
  MIC: 7 to 30 µM (≈ 3.74 to 16 µg/mL)
Acinetobacter baumannii [22]
  Activity: >3 deltalog10CFU/ml
Acinetobacter baumannii [23]
  MIC: 50 µM
Enterococcus faecalis [24]
  MIC: 15 µM
[25]
  viability at 48 h: > 70.7%
[4]
  solubility at 3 h: 1420 µg/mL (≈ 2660 µM)
Bacillus subtilis
  MIC: 120 µM (≈ 64.2 µg/mL)
Cyberlindnera jadinii
  MIC: 120 µM (≈ 64.2 µg/mL)
Saccharomyces cerevisiae
  MIC: 60 µM (≈ 32.1 µg/mL)
Pichia norvegensis
  MIC: 30 µM (≈ 16 µg/mL)
Klebsiella pneumoniae [26]
  fractional inhibitory concentration index (FICI): 0.38
Pseudomonas aeruginosa [27]
  MIC: 50 µM
Escherichia coli [6]
  MIC: 60 µM (≈ 32.1 µg/mL)
Enterococcus faecalis [28]
  fractional inhibitory concentration index (FICI): 0.56
Pseudomonas aeruginosa [29]
  MIC: 25 µM
Aspergillus flavus [30]
  MIC: 60 µM (≈ 32.1 µg/mL)
Candida parapsilosis
  MIC: 4 µM (≈ 2.14 µg/mL)
Staphylococcus aureus [9]
  MIC: 30 µM (≈ 16 µg/mL)
DNA [31]
  Activity: Active
Pseudomonas aeruginosa [32]
  fractional inhibitory concentration index (FICI): 0.45
Klebsiella pneumoniae [33]
  MIC: 30 µM
Acinetobacter baumannii [34]
  Activity: Active
DNA [35]
  inhibition: Active
Candida albicans
  MIC: 30 µM (≈ 16 µg/mL)
Escherichia coli [36]
  fractional inhibitory concentration index (FICI): 0.31
Aspergillus flavus [37]
  Ratio: 14
Staphylococcus aureus [38]
  Ratio: 4
Escherichia coli [39]
  MIC: 30 µM
Staphylococcus aureus [40]
  fractional inhibitory concentration index (FICI): 0.5
Staphylococcus aureus [41]
  MIC: 6 µM
Micrococcus luteus
  MIC: 60 µM (≈ 32.1 µg/mL)
